The EternaBench riboswitch data

Experiments:
[1] = tested on: MS2 coat protein; experiment: apparent Kd, MS2 coat protein; higher = weaker binding; RNA-MaP array; theophylline 2 mM where present
Procedure, shortened: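 On Illumina sequencing-chip clusters, designs were transcribed by stalled E. coli RNA polymerase and titrated with SNAP-549-labelled MS2 coat protein (0.7 or 1.5 nM, doubling to 3 µM), without and then with constant ligand, in 100 mM Tris-HCl pH 7.5, 80 mM KCl, 4 mM MgCl2, BSA, DTT, yeast tRNA and Tween-20. Apparent Kd is the median of filtered per-cluster curve fits to green signal normalised to red-channel RNA signal and control-cluster median Fmax.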

[2] = tested on: MS2 coat protein; experiment: apparent Kd, MS2 coat protein; higher = weaker binding; RNA-MaP array
Procedure, shortened: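 Designed RNAs were transcribed on an Illumina sequencing chip from sequenced DNA templates. They were incubated at room temperature with fluorescently labeled MS2 coat protein at 1.5 nM to 3 μM, for 0.8–1.5 h at the lowest to 10–20 min at the highest concentrations, in Tris-HCl pH 7.5 buffer with KCl, MgCl2, BSA, DTT, tRNA and Tween20, with or without input ligand. Apparent Kd is the median of per-cluster binding-curve fits. Designs measured on fewer than 10 clusters were excluded.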

[3] = designed as: OFF switch for theophylline, no ligand
[4] = ligand present: theophylline, designed as: OFF switch for theophylline
[5] = designed as: ON switch for theophylline, no ligand
[6] = ligand present: theophylline, designed as: ON switch for theophylline
[7] = designed as: OFF switch for flavin mononucleotide, no ligand
[8] = ligand present: flavin mononucleotide, designed as: OFF switch for flavin mononucleotide
[9] = designed as: ON switch for flavin mononucleotide, no ligand
[10] = ligand present: flavin mononucleotide, designed as: ON switch for flavin mononucleotide

| Sequence | apparent Kd [1, 3] [nM] | apparent Kd [1, 4] [nM] | apparent Kd [2, 7] [nM] | apparent Kd [2, 8] [nM] | further results |
| --- | --- | --- | --- | --- | --- |
| AAGCAGGGUGUAAAAUAAAUAAUCACUGAUACCAGACUAUGAGAUGUCCCUUGGCAGCAGAAACAUGAGGAUCACCCAUGUAAUA | 22.7 | 32.3 |  |  |  |
| AGACAUGAGGAUCACCCAUGUAGUACGGAUACCAGAUCCAGAUGUAUCCCUUGGCAGCUGUGGUACAGCGUUGCAACGCUCCUAG | 16 | 15.3 |  |  |  |
| UAUUUUGGGCGCGAGCCCGGGAUAAUUGAUACCAGUGAAGAAGAGCGCCCUUGGCAGCGAAUCCUAACAUGAGGAUCACCCAUGU |  |  |  |  | apparent Kd [1, 5]: 47.5 nM; apparent Kd [1, 6]: 60 nM |
| AGCCUAUUACAUGAGGAUCACCCAUGUGAUACCAGUCAGGAAACUGACCCUUGGCAGCGCAUGAGGAUCACCCAUGCGCGAGGCA | 11 | 11.9 |  |  |  |
| UGACAUUGCUGCGAUACCAGACAUGAGGAUCACCCAUGUACCAAGAAAACGUACAUAAAUGUCCCUUGGCAGCGCAGCAAUGUCU | 524 | 1360 |  |  |  |
| UCUUUCUUUGUAGAUACCAGCAUGUUAAGUUUCUUUUGACAUGAGGAUCACCCAUGUACAUGCCCUUGGCAGCUACAUUUUCUUU |  |  |  |  | apparent Kd [1, 5]: 15.2 nM; apparent Kd [1, 6]: 16.5 nM |
| UGUAAAAUAACAGAUACCAGCGUGUUAUAAAACAUGAGGAUCACCCAUGUAGUGAUCAAGCGCCCUUGGCAGCUGGUAUUUUAUG |  |  |  |  | apparent Kd [1, 5]: 160 nM; apparent Kd [1, 6]: 129 nM |
| UGUUUGGUGCGCGAGUGUUGGAUGAUUGAUACCAGUGAAGAAGAGCGCCCUUGGCAGCGAAUCCUAACAUGAGGAUCACCCAUGU |  |  |  |  | apparent Kd [1, 5]: 50.8 nM; apparent Kd [1, 6]: 67.6 nM |
| AGCCCUGUACUAGAUACCAGCUACAUGAGGAUCACCCAUGUGCGUCAAGACUGACUGUGUGGCCCUUGGCAGCUGCUCGCAUGUA | 146 | 208 |  |  |  |
| UUUUAAAGCAUGGCGUAUCGGAAAACCGAUACCAGUACAGAAAUGUACCCUUGGCAGCGGAAUUUUACAUGAGGAUCACCCAUGU | 13.1 | 43.4 |  |  |  |
| AAAACACAUGAGGAUCACCCAUGUCAUGAUACCAGUCCACAUGAGGACCCUUGGCAGCAUAAAAUGGGUAACAUGAGGAUAACCC | 29.6 | 82.8 |  |  |  |
| GUCAGUAGAACAGAUACCAGUCAAAGGCUGUGAUCUCAUAACAUGAGGAUCACCCAUGUUGACCCUUGGCAGCUGUGGGCGAGGG | 45.2 | 391 |  |  |  |
| UUUGCACAUGAGGAUCACCCAUGUACAGAUACCAGCCUCAUCUACGGCCCUUGGCAGCUGAGACAAUGGUGACGUGACGGGCUUU | 11.7 | 28.2 |  |  |  |
| ACAUGAGGAUCACCCAUGUAACGUCUUGAUACCAGACGAGAAGUAGUCCCUUGGCAGCAAAUACGUGAGGGUCACACAUGUGUAA | 23.4 | 61.5 |  |  |  |
| UACUCGACUUAGAAGGGUUUGUGGACAGCCAGUGGCGUGCGUACAUGAGGAUCACCCAUGUCUCAACAGGAUAUAAGCAUUAGC |  |  | 35 | 27 |  |
| AUAAAACAUGAGGAUCACCCAUGUAUAGAAAGCGCAGGAUAUAGGUGAUCAUAGUACUAUCAAGAAGGGCGGAACC |  |  |  |  | apparent Kd [2, 9]: 217 nM; apparent Kd [2, 10]: 184 nM |
| CUGAGGUUAGGAUAUCUUCUGUUAUCUUCACGAUGAUAAACAGAGAAGGAACAUGAGGAUCACCCAUGUGGUCU |  |  | 135 | 99.8 |  |
| CUGGUUGUCAAAGGAUAUAAACGAUCACAUGAGGAUCACCCAUGUCUCCCUAUGUUAAUAAGCGCUUAGAAGGUUGAGCCAGCC |  |  | 31.3 | 34.4 |  |
| GCACGGAAAGGAUAUACAUGAGGAUCACCCAUGUUUCUUCUCAGGGCAAUUACCACAUGUAGAAGGUUCUCCAG |  |  | 29.4 | 39.8 |  |
| CGUGAAUACGAAGGAUAUGAAACAUGAGGAUCACCCAUGUAAGGUUUAAGCGACGGCUUGACAGGUCAGAAGGUCGUCCGCAUG |  |  |  |  | apparent Kd [2, 9]: 42.2 nM; apparent Kd [2, 10]: 27.8 nM |
| CUGCCACAGAUAGAUACCAGAGGCGUGCAAGCUACAGCUCACAUGAGGAUCACCCAUGUUCUCCCUUGGCAGCUACGGUGUAAGG |  |  |  |  | apparent Kd [2, 3]: 16.6 nM; apparent Kd [2, 4]: 17.4 nM |
| AAGUCAGGAGGCGAUACCAGUUACGACAUGGCCAGUUACAUGAGGAUCACCCAUGUGCGGAACCCUUGGCAGCGCUUACAUCGCU |  |  |  |  | apparent Kd [2, 3]: 23.1 nM; apparent Kd [2, 4]: 165 nM |
| CGUCUAGUUGAGAAGGAUUCGGCGUCGGUCAUGUUAAUCUGGAAACAUGAGGAUCACCCAUGUCAAUAGGAUAUCAGGGCACUA |  |  | 11.2 | 12.8 |  |
| UAUGUACGUAGGGACAUGAGGAUCACCCAUGUGGUCCGUAUUAGAAGGACGAAUACCGAUAAAACGUAGGAUAUAAUAACUCCG |  |  | 134 | 148 |  |
| ACACGCUAAGGAUAUACAUGAGGAUCACCCAUGUUAAAAGUUAAAUAGGAAUGAUACCGUAGAAGGUAGGAUGA |  |  | 13.2 | 11.4 |  |
| AGUGUAAUAUAAGGAUAUAACCGCACAAGAAUGUUAGAAGGUAUUUUACAUGAGGAUCACCCAUGUGAAUGUAGUCCUCACUAU |  |  | 9.6 | 10.5 |  |
